According to ChEMBL document CHEMBL4819084, “Discovery of 3,5-dimethylisoxazole derivatives as novel, potent inhibitors for bromodomain and extraterminal domain (BET) family” (Bioorg Med Chem, 2021):

Experiments:
[1] = Cytotoxicity against human MCF-10A cells assessed as inhibition of cell proliferation at 2 uM incubated for 48 hrs by MTT assay; type: cell-based
In short: (§1)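 Cryopreserved cells thawed at 37 °C, cultured one day, then seeded at 5000–10,000 cells/well in 96-well plates and left overnight to attach. Compound added at a single concentration or as a gradient series and incubated 48 h. MTT solution added and absorbance read.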

CT26 [2] = assay: Antiproliferative activity against […] assessed as inhibition of cell proliferation at 2 uM incubated for 48 hrs by MTT assay relative to control; type: functional; details: Mus musculus; in short: as §1
MCF7 = assay: Antiproliferative activity against human MCF7 cells assessed as inhibition of cell proliferation at 2 uM incubated for 48 hrs by MTT assay relative to control; type: functional; in short: as §1
HepG2 [3] = assay: Antiproliferative activity against human HepG2 cells assessed as inhibition of cell proliferation at 2 uM incubated for 48 hrs by MTT assay relative to control; type: functional; in short: as §1
HCT-116 = assay: Antiproliferative activity against human HCT-116 cells assessed as inhibition of cell proliferation at 2 uM incubated for 48 hrs by MTT assay relative to control; type: functional; in short: as §1
U-266 [4] = assay: Antiproliferative activity against human U-266 cells assessed as inhibition of cell proliferation at 0.1 uM incubated for 48 hrs by MTT assay relative to control; type: functional; in short: as §1
[5] = target: Bromodomain-containing protein 4 (Homo sapiens, UniProt O60885); assay: Inhibition of BRD4-BD1 (unknown origin) preincubated for 15 mins followed by substrate addition and measured after 1 hr
CT26 [6] = assay: Antiproliferative activity against […] assessed as inhibition of cell proliferation incubated for 48 hrs by MTT assay; type: functional, cell-based; details: Mus musculus, CT26, 48 h; in short: as §1
HepG2 [7] = assay: Antiproliferative activity against human HepG2 cells assessed as inhibition of cell proliferation incubated for 48 hrs by MTT assay; type: functional, cell-based; details: HepG2, 48 h; in short: as §1
U-266 [8] = assay: Antiproliferative activity against human U-266 cells assessed as inhibition of cell proliferation incubated for 48 hrs by MTT assay; type: functional, cell-based; details: U-266, 48 h; in short: as §1

Structure (SMILES) | inhibition at 48 h, 2 µM [1] [%] | inhibition at 2 µM (CT26 [2]) [%] | inhibition at 2 µM (MCF7) [%] | inhibition at 2 µM (HepG2 [3]) [%] | inhibition at 2 µM (HCT-116) [%] | inhibition at 0.1 µM (U-266 [4]) [%] | IC50 [5] [nM] | IC50 (CT26 [6]) [µM] | IC50 (HepG2 [7]) [µM] | IC50 (U-266 [8]) [µM]
Cc1nc(-c2ccccc2)sc1CN1C(=O)N(C)c2ccc(-c3c(C)noc3C)cc2C1c1ccccc1 (stereo not given) | 4.9 | 20.1 | 35.1 | 29.2 | 28.3 | 7.19 |  |  |  | 
Cc1noc(C)c1-c1ccc2c(c1)C(c1ccccc1)N(CC(=O)N1CCN(c3ccc4nnc(Cl)n4n3)CC1)C(=O)N2C (stereo not given) | 10.9 | 27.5 | 33.4 | 28.5 | 48.9 | 19.8 | 5.6 |  |  | 
Cc1noc(C)c1-c1ccc2c(c1)C(c1ccccc1)N(Cc1csc(-c3ccc(F)cc3)n1)C(=O)N2C (stereo not given) | 6.8 | 17 | 37.9 | 31.3 | 31.8 | 8.4 |  |  |  | 
Cc1noc(C)c1-c1ccc2c(c1)C(c1ccccc1)N(CCCCCCCC(=O)N1CCN(c3ccc4nnc(Cl)n4n3)CC1)C(=O)N2C (stereo not given) | 0.5 | 8.8 | 28.7 | 13.6 | 14.1 | 8.5 | 37 |  |  | 
Cc1noc(C)c1-c1ccc2c(c1)C(c1ccccc1)N(Cc1nnc(-c3ccc(F)cc3)o1)C(=O)N2C (stereo not given) | 0.7 | 24 | 26.7 | 52.8 | 36.6 | 26.8 | 58 |  |  | 
Cc1noc(C)c1-c1ccc2c(c1)C(c1ccccc1)N(CCCCCCN1CCN(c3ccc4nnc(Cl)n4n3)CC1)C(=O)N2C (stereo not given) | 5.3 | 20.3 | 33.1 | 51.9 | 44.7 | 45.5 | 3.1 | 7.95 | 9.45 | 2.12
Cc1noc(C)c1-c1ccc2c(c1)C(c1ccccc1)N(CCOCCN1CCN(c3ccc4nnc(Cl)n4n3)CC1)C(=O)N2C (stereo not given) | 6 | 25.1 | 34.7 | 36.7 | 18.7 | 29.5 | 12 | 22.9 | 21 | 3.05
Cc1noc(C)c1-c1ccc2c(c1)C(c1ccccc1)N(Cc1csc(-c3ccccc3)n1)C(=O)N2C (stereo not given) | 4.4 | 23.5 | 17.5 | 34 | 28.4 | 10.4 |  |  |  | 
Cc1noc(C)c1-c1ccc2c(c1)C(c1ccccc1)N(Cc1nc(-c3ccc(F)cc3)cs1)C(=O)N2C (stereo not given) | 8.5 | 16.4 | 27.4 | 41.1 | 33.3 | 12.6 |  |  |  | 
Cc1noc(C)c1-c1ccc2c(c1)C(c1ccccc1)N(Cc1nc(-c3ccccc3)cs1)C(=O)N2C (stereo not given) | 2.7 | 15.5 | 29.1 | 44.5 | 26.7 | 12.7 |  |  |  | 
Cc1nc(-c2ccc(F)cc2)sc1CN1C(=O)N(C)c2ccc(-c3c(C)noc3C)cc2C1c1ccccc1 (stereo not given) | 6.5 | 28.8 | 33.4 | 26.4 | 26 | 10 |  |  |  | 
Cc1noc(C)c1-c1ccc2c(c1)C(c1ccccc1)N(CCCCBr)C(=O)N2C (stereo not given) |  |  |  |  |  |  | 13 |  |  | 
Cc1noc(C)c1-c1ccc2c(c1)C(c1ccccc1)N(CCCCCN1CCN(c3ccc4nnc(Cl)n4n3)CC1)C(=O)N2C (stereo not given) | 9.3 | 33.8 | 33.4 | 39.8 | 39 | 48.4 | 8.8 | 11.8 | 14 | 1.99
Cc1sc2c(c1C)C(c1ccc(Cl)cc1)=N[C@@H](CC(=O)OC(C)(C)C)c1nnc(C)n1-2 | 6.5 | 37.9 | 35.4 | 22.2 | 30.3 | 35.7 |  | 28.7 | 18.4 | 3.45
Cc1noc(C)c1-c1ccc2c(c1)C(c1ccccc1)NC(=O)N2C (stereo not given) | 6.8 | 44 | 33.5 | 32.5 | 27.8 | 13.1 | 53 | 36 | 18.8 | 35.4
Cc1noc(C)c1-c1ccc2c(c1)C(c1ccccc1)N(Cc1nnc(-c3ccccc3)o1)C(=O)N2C (stereo not given) | 12.4 | 30.1 | 34.1 | 34.7 | 31.4 | 26.7 | 55 | 21.2 | 19.5 | 3.45
CCS(=O)(=O)Nc1ccc(Oc2ccc(F)cc2F)c(-c2cn(C)c(=O)c3[nH]ccc23)c1 [MIVEBRESIB] |  |  |  |  |  |  |  | 48.3 |  | 2.03
Cc1noc(C)c1-c1ccc2c(c1)C(c1ccccc1)N(Cc1ncc(-c3ccccc3)o1)C(=O)N2C (stereo not given) | 3.7 | 21.2 | 34 | 50.6 | 30 | 15.1 | 105 |  |  | 
Cc1noc(C)c1-c1ccc2c(c1)C(c1ccccc1)N(Cc1nnc(-c3ccccc3)s1)C(=O)N2C (stereo not given) | 3.3 | 28.1 | 35.7 | 35.2 | 26.9 | 20.3 | 74 |  |  | 
Cc1noc(C)c1-c1ccc2c(c1)C(c1ccccc1)N(CCCCCC(=O)N1CCN(c3ccc4nnc(Cl)n4n3)CC1)C(=O)N2C (stereo not given) | 14.7 | 25.1 | 33.6 | 30.7 | 38.4 | 31.3 | 9.2 |  |  | 
